Square brackets hold non-standard residues; d marks the D form. Peptide text beside a SMILES is read from it. Trx = NC[C@H]1CC[C@H](C(=O)O)CC1; 4Amb = NCc1ccc(C(=O)O)cc1; 3Abz = Nc1cccc(C(=O)O)c1; 4Abz = Nc1ccc(C(=O)O)cc1; 2Abz = Nc1ccccc1C(=O)O; Ahx = NCCCCCC(=O)O
Key:
KiSS-1 receptor [1] = biological target: T1, KiSS-1 receptor (Homo sapiens, UniProt Q969F8); experiment: Agonist activity at GPR54 expressed in CHO cells assessed as intracellular calcium mobilization; assay type: functional, cell-based
T1 sequence (Q969F8 whole entry): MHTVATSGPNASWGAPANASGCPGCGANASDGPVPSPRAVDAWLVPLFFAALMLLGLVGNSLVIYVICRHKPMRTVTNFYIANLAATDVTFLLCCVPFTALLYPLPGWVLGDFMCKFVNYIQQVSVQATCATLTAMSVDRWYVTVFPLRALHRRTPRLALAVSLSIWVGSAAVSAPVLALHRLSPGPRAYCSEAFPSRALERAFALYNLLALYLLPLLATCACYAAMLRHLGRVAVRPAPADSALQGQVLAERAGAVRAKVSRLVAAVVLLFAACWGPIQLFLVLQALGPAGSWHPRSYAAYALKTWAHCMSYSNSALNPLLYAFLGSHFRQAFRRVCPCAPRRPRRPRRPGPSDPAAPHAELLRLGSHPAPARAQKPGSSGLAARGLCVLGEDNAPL

KiSS-1 receptor [2] = biological target: T1, KiSS-1 receptor; experiment: Ratio of EC50 of drug for GPR54 to EC50 of KP-10 for GPR54; assay type: functional
How it was run: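 Q calculated as EC50(compound)/EC50(KP-10), with KP-10 run as control on each FLIPR Ca2+ plate (GPR54/CHO cells) to correct for plate-to-plate variation.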

KiSS-1 receptor [3] = biological target: T1, KiSS-1 receptor; experiment: Agonist activity at GPR54 expressed in CHO cells assessed as intracellular calcium mobilization at 10 nM relative to KP-10; assay type: functional, cell-based
How it was run: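 FLIPR Fluo3 Ca2+ mobilization in CHO/dhfr cells stably expressing GPR54, read over 40 s. Peptide tested at 10 nM (n = 3). Maximum signal expressed as a percentage of the maximum induced by 1 µM KP-10 (n = 3).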

Compound	EC50 (KiSS-1 receptor [1]) [nM]	Ratio EC50 (KiSS-1 receptor [2])	Activity (KiSS-1 receptor [3]) [%]
CC(C)C[C@H](NC(=O)CNC(=O)[C@H](Cc1ccccc1)NC(=O)c1ccc(CNCc2ccccc2)cc1)C(=O)N[C@@H](CCCNC(=N)N)C(=O)N[C@@H](Cc1c[nH]c2ccccc12)C(N)=O	3.3	5.6	86.5
CC(C)C[C@H](NC(=O)CNC(=O)[C@H](Cc1ccccc1)NC(=O)c1ccc([N+](=O)[O-])cc1)C(=O)N[C@@H](CCCNC(=N)N)C(=O)N[C@@H](Cc1c[nH]c2ccccc12)C(N)=O	1	1.5	94.3
CC(=O)NCc1ccc(C(=O)N[C@@H](Cc2ccccc2)C(=O)NCC(=O)N[C@@H](CC(C)C)C(=O)N[C@@H](CCCNC(=N)N)C(=O)N[C@@H](Cc2c[nH]c3ccccc23)C(N)=O)cc1 (Ac-[4Amb]FGLRW-NH2)	–	–	101
CC(C)C[C@H](NC(=O)CNC(=O)[C@H](Cc1ccccc1)NC(=O)c1cc(O)c(O)c(O)c1)C(=O)N[C@@H](CCCNC(=N)N)C(=O)N[C@@H](Cc1c[nH]c2ccccc12)C(N)=O	–	–	1
CC(C)C[C@H](NC(=O)CNC(=O)[C@H](Cc1ccccc1)NC(=O)c1ccc(F)cc1)C(=O)N[C@@H](CCCNC(=N)N)C(=O)N[C@@H](Cc1c[nH]c2ccccc12)C(N)=O	–	–	95.6
CC(C)C[C@H](NC(=O)CNC(=O)[C@H](Cc1ccccc1)NC(=O)c1ccc(CNC(=N)N)cc1)C(=O)N[C@@H](CCCNC(=N)N)C(=O)N[C@@H](Cc1c[nH]c2ccccc12)C(N)=O	–	–	93.7
CC(C)C[C@H](NC(=O)CNC(=O)[C@H](Cc1ccccc1)NC(=O)c1ccc(CN(Cc2ccccc2)Cc2ccccc2)cc1)C(=O)N[C@@H](CCCNC(=N)N)C(=O)N[C@@H](Cc1c[nH]c2ccccc12)C(N)=O	–	–	9.3
CC(C)C[C@H](NC(=O)CNC(=O)[C@H](Cc1ccccc1)NC(=O)c1ccc(O)cc1)C(=O)N[C@@H](CCCNC(=N)N)C(=O)N[C@@H](Cc1c[nH]c2ccccc12)C(N)=O	–	–	94.6
CC(C)C[C@H](NC(=O)CNC(=O)[C@H](Cc1ccccc1)NC(=O)CCCCCN)C(=O)N[C@@H](CCCNC(=N)N)C(=O)N[C@@H](Cc1c[nH]c2ccccc12)C(N)=O (H-[Ahx]FGLRW-NH2)	–	–	1.6
CC(C)C[C@H](NC(=O)CNC(=O)[C@H](Cc1ccccc1)NC(=O)c1ccc(NC(=N)N)cc1)C(=O)N[C@@H](CCCNC(=N)N)C(=O)N[C@@H](Cc1c[nH]c2ccccc12)C(N)=O	1.7	2.9	91.2
CC(C)C[C@H](NC(=O)CNC(=O)[C@H](Cc1ccccc1)NC(=O)c1ccc(CO)cc1)C(=O)N[C@@H](CCCNC(=N)N)C(=O)N[C@@H](Cc1c[nH]c2ccccc12)C(N)=O	–	4.7	95.4
CC(C)C[C@H](NC(=O)CNC(=O)[C@H](Cc1ccccc1)NC(=O)c1ccccc1OC(=O)c1ccccc1O)C(=O)N[C@@H](CCCNC(=N)N)C(=O)N[C@@H](Cc1c[nH]c2ccccc12)C(N)=O	3	4	92.1
CC(C)C[C@H](NC(=O)CNC(=O)[C@H](Cc1ccccc1)NC(=O)c1ccncc1)C(=O)N[C@@H](CCCNC(=N)N)C(=O)N[C@@H](Cc1c[nH]c2ccccc12)C(N)=O	1.7	2.4	102
CC(C)C[C@H](NC(=O)CNC(=O)[C@H](Cc1ccccc1)NC(=O)c1cccc(O)c1)C(=O)N[C@@H](CCCNC(=N)N)C(=O)N[C@@H](Cc1c[nH]c2ccccc12)C(N)=O	1.2	1.6	99.7
CC(C)C[C@H](NC(=O)CNC(=O)[C@H](Cc1ccccc1)NC(=O)c1ccc(CN)cc1)C(=O)N[C@@H](CCCNC(=N)N)C(=O)N[C@@H](Cc1c[nH]c2ccccc12)C(N)=O (H-[4Amb]FGLRW-NH2)	3.1	3.4	96.5
CC(C)C[C@H](NC(=O)CNC(=O)[C@H](Cc1ccccc1)NC(=O)[C@H]1CC[C@H](CN)CC1)C(=O)N[C@@H](CCCNC(=N)N)C(=O)N[C@@H](Cc1c[nH]c2ccccc12)C(N)=O (H-[Trx]FGLRW-NH2)	–	–	9.9
CC(C)C[C@H](NC(=O)CNC(=O)[C@H](Cc1ccccc1)NC(=O)c1c(F)c(F)c(F)c(F)c1F)C(=O)N[C@@H](CCCNC(=N)N)C(=O)N[C@@H](Cc1c[nH]c2ccccc12)C(N)=O	> 100	–	0.6
CC(C)C[C@H](NC(=O)CNC(=O)[C@H](Cc1ccccc1)NC(=O)c1ccc(CN(Cc2ccccn2)Cc2ccccn2)cc1)C(=O)N[C@@H](CCCNC(=N)N)C(=O)N[C@@H](Cc1c[nH]c2ccccc12)C(N)=O	–	–	88.9
CC(C)C[C@H](NC(=O)CNC(=O)[C@H](Cc1ccccc1)NC(=O)c1ccc(Cl)cc1)C(=O)N[C@@H](CCCNC(=N)N)C(=O)N[C@@H](Cc1c[nH]c2ccccc12)C(N)=O	–	–	91.8
CC(C)C[C@H](NC(=O)CNC(=O)[C@H](Cc1ccccc1)NC(=O)c1ccc(CNCc2ccccn2)cc1)C(=O)N[C@@H](CCCNC(=N)N)C(=O)N[C@@H](Cc1c[nH]c2ccccc12)C(N)=O	2.7	4.5	89.3
COc1ccc(C(=O)N[C@@H](Cc2ccccc2)C(=O)NCC(=O)N[C@@H](CC(C)C)C(=O)N[C@@H](CCCNC(=N)N)C(=O)N[C@@H](Cc2c[nH]c3ccccc23)C(N)=O)cc1	1.2	1.6	104

Other lines, results leading:

EC50 (KiSS-1 receptor [1]) [nM]	Ratio EC50 (KiSS-1 receptor [2])	Activity (KiSS-1 receptor [3]) [%]	Compound
5	–	–	CC(C)C[C@H](NC(=O)CNC(=O)[C@H](Cc1ccccc1)NC(=O)c1ccccc1O)C(=O)N[C@@H](CCCN=C(N)N)C(=O)N[C@@H](Cc1c[nH]c2ccccc12)C(N)=O
4.7	4.2	88.5	CC(C)C[C@H](NC(=O)CNC(=O)[C@H](Cc1ccccc1)NC(=O)c1cccc(N)c1)C(=O)N[C@@H](CCCNC(=N)N)C(=O)N[C@@H](Cc1c[nH]c2ccccc12)C(N)=O (H-[3Abz]FGLRW-NH2)
0.8	–	–	CC(C)C[C@H](NC(=O)CNC(=O)[C@H](Cc1ccccc1)NC(=O)c1ccccn1)C(=O)N[C@@H](CCCN=C(N)N)C(=O)N[C@@H](Cc1c[nH]c2ccccc12)C(N)=O
2	–	–	CC(C)C[C@H](NC(=O)CNC(=O)[C@H](Cc1ccccc1)NC(=O)c1ccc[nH]1)C(=O)N[C@@H](CCCN=C(N)N)C(=O)N[C@@H](Cc1c[nH]c2ccccc12)C(N)=O
–	–	90.4	CC(C)C[C@H](NC(=O)CNC(=O)[C@H](Cc1ccccc1)NC(=O)c1ccc(N)cc1)C(=O)N[C@@H](CCCNC(=N)N)C(=O)N[C@@H](Cc1c[nH]c2ccccc12)C(N)=O (H-[4Abz]FGLRW-NH2)
> 100	–	–	CC(C)C[C@H](NC(=O)CNC(=O)[C@H](Cc1ccccc1)NC(=O)c1cc(O)c(O)c(O)c1)C(=O)N[C@@H](CCCN=C(N)N)C(=O)N[C@@H](Cc1c[nH]c2ccccc12)C(N)=O
3.1	2.8	94	CC(C)C[C@H](NC(=O)CNC(=O)[C@H](Cc1ccccc1)NC(=O)c1ccccc1N)C(=O)N[C@@H](CCCNC(=N)N)C(=O)N[C@@H](Cc1c[nH]c2ccccc12)C(N)=O (H-[2Abz]FGLRW-NH2)
–	6.6	90.1	CC(C)C[C@H](NC(=O)CNC(=O)[C@H](Cc1ccccc1)NC(=O)c1ccccc1O)C(=O)N[C@@H](CCCNC(=N)N)C(=O)N[C@@H](Cc1c[nH]c2ccccc12)C(N)=O
3	4.1	93.5	CC(C)C[C@H](NC(=O)CNC(=O)[C@H](Cc1ccccc1)NC(=O)c1cccnc1)C(=O)N[C@@H](CCCNC(=N)N)C(=O)N[C@@H](Cc1c[nH]c2ccccc12)C(N)=O
–	1.7	95.8	CC(C)C[C@H](NC(=O)CNC(=O)[C@H](Cc1ccccc1)NC(=O)c1ccc[nH]1)C(=O)N[C@@H](CCCNC(=N)N)C(=O)N[C@@H](Cc1c[nH]c2ccccc12)C(N)=O
–	–	88.4	CC(C)C[C@H](NC(=O)CNC(=O)[C@H](Cc1ccccc1)NC(=O)c1c[nH]cn1)C(=O)N[C@@H](CCCNC(=N)N)C(=O)N[C@@H](Cc1c[nH]c2ccccc12)C(N)=O
3	–	–	CC(C)C[C@H](NC(=O)CNC(=O)[C@H](Cc1ccccc1)NC(=O)c1ccc(CO)cc1)C(=O)N[C@@H](CCCN=C(N)N)C(=O)N[C@@H](Cc1c[nH]c2ccccc12)C(N)=O
